High-throughput results from PubChem BioAssay.
An excerpt weighted towards active compounds, which were near 2.6% of everything screened.
TDP2 inh – human TDP2 enzyme inhibitors, primary screen, biochemical, epi absorbance, recombinant enzyme; 0.34% of 370,000 active; T5PNP hydrolysis, p-nitrophenol absorbance 415 nm; AID 720702, 2013; Tyrosyl-DNA phosphodiesterase 2 (Homo sapiens), O95551; inhibition, % at 12.8 µM;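 active = inhibition above the mean of all tested compounds plus 3 SD, set per campaign, cut at about 25% in these data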
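Material: recombinant human TDP2; quantity: TDP2 enzyme at 120 nM final; medium: Tris-HCl pH 7.5 with MgCl2; compound: single concentration, 12.8 µM nominal, with 1% DMSO; incubation: 2 h enzyme incubation at 37 °C; signal: epi absorbance; measure: percent inhibition; benchmarks: high control without enzyme, low control DMSO plus TDP2; repeats: singlicate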
PAD4 inh – human PAD4 inhibitors, primary screen, biochemical, fluorescence polarization, 1536-well format. Protein-arginine deiminase type-4 (Homo sapiens), Q9UM07. recombinant PAD4, RCA probe fluorescence polarization. inhibition, % at 6.36 µM. 0.41% of 330,000 active;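 active = percent inhibition above a cutoff equal to the mean of all tested compounds plus 3 SD, cut at about 15% in these data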
GSTO1 inh – inhibitors of recombinant GSTO1, primary screen, counter-screen for RBBP9 inhibitor project, biochemical, fluorescence polarization; Glutathione S-transferase omega-1 (Homo sapiens), P78417; activity-based probe fluorescence polarization; inhibition, % at 5.96 µM; 1.1% of 300,000 active;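 active = inhibition above the campaign mean inhibition plus 3 SD, cut at about 35% in these data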
Apaf1 inhib – inhibitors of human Apaf-1 apoptosome, primary screen, biochemical, DEVD-Rh110 fluorescence, uHTS. Apoptotic protease-activating factor 1 (Homo sapiens), O14727. reconstituted apoptosome caspase-3 activity. inhibition, % at 20 µM. 0.71% of 330,000 active; active = inhibition of at least 40% at 20 µM
Target sequence (O14727 whole entry, looked up): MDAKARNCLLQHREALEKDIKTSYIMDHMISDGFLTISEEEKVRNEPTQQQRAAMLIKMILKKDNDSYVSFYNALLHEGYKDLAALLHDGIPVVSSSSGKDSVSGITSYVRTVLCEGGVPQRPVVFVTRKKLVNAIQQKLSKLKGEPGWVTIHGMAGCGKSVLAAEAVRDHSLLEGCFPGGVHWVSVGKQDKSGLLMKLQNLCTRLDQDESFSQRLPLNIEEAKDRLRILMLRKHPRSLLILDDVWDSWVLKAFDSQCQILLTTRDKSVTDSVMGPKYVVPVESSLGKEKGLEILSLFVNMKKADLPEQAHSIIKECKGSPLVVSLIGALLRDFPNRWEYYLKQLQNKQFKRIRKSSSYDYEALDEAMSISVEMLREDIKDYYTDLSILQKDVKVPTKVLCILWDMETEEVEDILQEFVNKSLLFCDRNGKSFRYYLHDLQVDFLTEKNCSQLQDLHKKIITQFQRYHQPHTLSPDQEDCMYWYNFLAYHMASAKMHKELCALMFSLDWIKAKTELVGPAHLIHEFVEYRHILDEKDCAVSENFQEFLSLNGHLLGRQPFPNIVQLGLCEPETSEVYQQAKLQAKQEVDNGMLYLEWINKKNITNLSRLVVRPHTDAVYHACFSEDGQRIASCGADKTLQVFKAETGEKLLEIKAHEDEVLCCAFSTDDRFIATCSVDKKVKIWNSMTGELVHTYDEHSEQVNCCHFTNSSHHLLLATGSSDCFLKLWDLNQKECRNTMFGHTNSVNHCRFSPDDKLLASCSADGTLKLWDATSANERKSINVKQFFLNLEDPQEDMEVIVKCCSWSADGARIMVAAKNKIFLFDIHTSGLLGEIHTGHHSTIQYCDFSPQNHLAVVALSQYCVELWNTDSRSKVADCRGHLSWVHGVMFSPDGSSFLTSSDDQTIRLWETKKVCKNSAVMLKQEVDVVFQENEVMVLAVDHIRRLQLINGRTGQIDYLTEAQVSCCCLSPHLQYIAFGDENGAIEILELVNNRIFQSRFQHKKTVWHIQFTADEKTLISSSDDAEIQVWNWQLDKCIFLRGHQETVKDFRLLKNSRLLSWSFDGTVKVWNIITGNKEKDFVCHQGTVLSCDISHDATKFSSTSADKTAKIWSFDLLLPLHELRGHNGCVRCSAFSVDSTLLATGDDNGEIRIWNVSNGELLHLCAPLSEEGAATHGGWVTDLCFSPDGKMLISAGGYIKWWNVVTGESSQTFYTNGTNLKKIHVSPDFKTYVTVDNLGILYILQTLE
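detection = Rh110 fluorescence intensity | test system = biochemical Apaf-1 apoptosome reconstitution | also added = cytochrome c and DEVD-Rh110 substrate | schedule = 30 min plus 50 min, RT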
PRMT1 inh – PRMT1 methyltransferase inhibitors, primary screen, biochemical, fluorescence polarization; recombinant PRMT1, activity-based probe fluorescence polarization; 1.3% of 370,000 active; Protein arginine N-methyltransferase 1 (Homo sapiens), Q99873; inhibition, % at 2.79 µM; AID 652257, 2013;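 active = inhibition above about 21% made by adding two undisclosed values, limit read from the data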
Of the large screens only hits and unclear results are named; the others gave an inactive call.

COC(=O)[C@]12CCCCC=C1N(CCc1ccc(OC)c(OC)c1)C(=O)[C@H](CC(=O)N1CCN(C(=O)c3ccco3)CC1)C2	none (no result: PAD4 inh, GSTO1 inh, Apaf1 inhib)
CCOc1ccc(-n2ccnc(SCC(=O)NCc3cccc(OC)c3)c2=O)cc1	none
COc1cccc(NC(=O)C2CCCN2C(=O)NCc2ccccc2)c1 (stereo unspecified)	none (no result: PAD4 inh, GSTO1 inh, Apaf1 inhib)
Cc1ccc(Cc2c(-c3ccccc3)nc3c(C)cc(Br)cn23)cc1	none (no result: PAD4 inh, GSTO1 inh, Apaf1 inhib)
CC(=O)Nc1ccc(SCc2ncc(-c3ccccc3)o2)cc1	PRMT1 inh 22
NC(=O)N/N=C/c1cccc(OCc2ccc(F)cc2)c1	none
O=C(NCCc1ccccc1)C(c1cccs1)N(C(=O)CCl)c1ccc(Cl)cc1 (stereo unspecified)	GSTO1 inh 103
COC(=O)[C@]12C[C@H](CC(=O)NCC34CC5CC(CC(C5)C3)C4)C(=O)N(Cc3ccco3)C1=C[C@H](C(C)C)O[C@@H]2C1CC1	none (no result: PAD4 inh, GSTO1 inh, Apaf1 inhib)
COc1ccc(-c2cc(-c3n[nH]c(=S)n3-c3cccc4ccccc34)[nH]n2)cc1	none
CC(CCc1ccccc1)NC(=O)CCNS(=O)(=O)c1ccccc1C(F)(F)F (stereo unspecified)	none (no result: GSTO1 inh)
CC1(c2ccccc2)NC(=O)N(CC(=O)Nc2ccccc2C(=O)NC2CC2)C1=O (stereo unspecified)	none
O=C(CC1C(=O)NCCN1Cc1cccc(C(F)(F)F)c1)NC1CCOCC1 (stereo unspecified)	none (no result: PAD4 inh, GSTO1 inh)
O=C(C1CCCO1)N1CCN(S(=O)(=O)c2ccc(F)cc2)CC1 (stereo unspecified)	PRMT1 inh 24
COc1ccc(C(=O)NCc2ccc3c(c2)cc(C)n3C)cc1OC	PRMT1 inh 24
CC1Cc2ccccc2N1S(=O)(=O)c1cccc(C(=O)N2Cc3ccccc3CC2C(N)=O)c1 (stereo unspecified)	none (no result: GSTO1 inh)
COC(=O)[C@]12C[C@H](CC(=O)NCCCCc3ccccc3)C(=O)N(Cc3ccc(Cl)cc3Cl)C1=C[C@H](C1CCCC1)O[C@@H]2C	none (no result: PAD4 inh, GSTO1 inh, Apaf1 inhib)
O=C(c1ccncc1)c1ccc(N2CCN(C3CC(=O)N(Cc4cccs4)C3=O)CC2)cc1 (stereo unspecified)	none
CCOC(=O)c1sc(/N=C/c2c(O)ccc3ccccc23)cc1C	GSTO1 inh 39
CCOC(=O)[C@]12CCC=C1N(Cc1cccc3ccccc13)C(=O)[C@H](CC(=O)N1CCN(C(=O)c3ccco3)CC1)C2	none (no result: PAD4 inh, GSTO1 inh, Apaf1 inhib)
CC(=O)C1=C(C)NC(SCC(=O)c2ccc(F)cc2)=C(C#N)C1CC(C)C (stereo unspecified)	PRMT1 inh 28
CCOC(=O)[C@]12CCCC=C1N(CCCOC)C(=O)[C@@H]2CC(=O)N1CCSCC1	none (no result: PAD4 inh, GSTO1 inh, Apaf1 inhib)
CC1CCc2c(sc(Nc3nc4c(F)cccc4s3)c2C(N)=O)C1 (stereo unspecified)	PRMT1 inh 23
CCCCCCCCN1C(=O)[C@H](CC(=O)N2CCC(c3ccccc3)CC2)C[C@@]2(C(=O)OC)CC(C)(C)CC=C12	none (no result: PAD4 inh, GSTO1 inh, Apaf1 inhib)
COC(=O)[C@@]1(Cc2ccc(F)cc2)[C@H]2c3cc(C(=O)N(C)C)n(Cc4ccc(C)o4)c3C[C@H]2CN1C(=O)c1ccccc1	PRMT1 inh 22 (no result: PAD4 inh, GSTO1 inh, Apaf1 inhib)
Cc1ccc(-c2nn(-c3ccccc3)cc2C(=O)O)o1	none (no result: TDP2 inh, PRMT1 inh)
NNC(=O)C1C(O)CCC2CN3CCc4c([nH]c5ccccc45)C3CC21 (stereo unspecified)	PRMT1 inh 22 (no result: PAD4 inh, GSTO1 inh, Apaf1 inhib)
CCOC(=O)CC1C(=O)NCCN1Cc1cccc(C(F)(F)F)c1 (stereo unspecified)	PRMT1 inh 24
O=C(CSc1nnc(-c2ccccn2)n1-c1ccccc1)Nc1ccccc1-c1ccccc1	none (no result: PAD4 inh, GSTO1 inh, Apaf1 inhib)
Cc1ccsc1/C=N/N=C/c1sccc1C	none
CCN1C(=O)CS/C1=N\S(=O)(=O)c1ccc(Cl)cc1	none
COC[C@H]1CCCN1c1ccc2c(c1)O[C@H](COCc1ccccc1)CN([C@H](C)c1ccccc1)S2(=O)=O	none (no result: PAD4 inh, GSTO1 inh, Apaf1 inhib)
O=C(CCS(=O)(=O)c1cccs1)Nc1ccc(C(=O)NCc2ccccc2)cc1	none
CC(C)(C)c1ccc(-c2nnc(SCC(=O)Nc3ccc(S(=O)(=O)Nc4nccs4)cc3)n2Cc2ccco2)cc1	PRMT1 inh 22 (no result: PAD4 inh, GSTO1 inh, Apaf1 inhib)
CC(=O)Nc1ccc(SCc2c(C)noc2C)cc1	PRMT1 inh 21
Cc1ccc(O)c(NC(=O)c2noc(C(C)C)c2[N+](=O)[O-])c1	GSTO1 inh 35
Brc1ccc(C2=CC(c3cccs3)n3ncnc3N2)cc1 (stereo unspecified)	PRMT1 inh 95
CCn1c(C)[n+](CCCS(=O)(=O)[O-])c2cc(Cl)c(Cl)cc21	none
COC(=O)C1CCN(C(=O)c2cc(-c3ccco3)nc3ccccc23)CC1	PRMT1 inh 22 (no result: GSTO1 inh)
N#CC1=C(N)SC(N)=C(C#N)C1c1ccnc2ccccc12	PRMT1 inh 43
CC(C)c1onc(C(=O)NCc2ccc(F)cc2)c1[N+](=O)[O-]	GSTO1 inh 37
CC(C)c1onc(C(=O)NCCc2ccccc2)c1[N+](=O)[O-]	GSTO1 inh 37
O=C(O)CCC(=O)Nc1sc2c(c1C(=O)Nc1cccc3ccccc13)CCCCC2	PRMT1 inh 24
Cc1cc(-c2ccccc2)n(-c2ccccc2)n1	none
Cc1nc2ccc(C(=O)Nc3ccc4c(c3)OCC(=O)N4)cn2c1N(C)C(=O)CCc1ccccc1	none (no result: PAD4 inh, GSTO1 inh, Apaf1 inhib)
COc1cccc(C(=O)Nc2ccc3nc(N4CCN(c5ncccn5)CC4)cc(C)c3c2)c1OC	GSTO1 inh 37 (no result: TDP2 inh, PRMT1 inh)
Cc1ccc(S(=O)(=O)N2CCCCC2)cc1NC(=O)CCc1nc2ccccc2c(=O)[nH]1	PRMT1 inh 22
NNc1ccc([N+](=O)[O-])c2[nH][nH]c(=O)c12	PRMT1 inh 40 (no result: PAD4 inh, GSTO1 inh, Apaf1 inhib)
O=C(NCc1n[nH]c(=S)n1-c1ccc(Cl)c(Cl)c1)c1ccc(S(=O)(=O)N2CCCCC2)cc1	PRMT1 inh 23
COc1ccc(NC(=O)CN(C)C(=O)c2cc(-c3ccco3)nc3ccccc23)cc1	GSTO1 inh 37
COc1ccc(C2C(C(=O)c3cccs3)=C(O)C(=O)N2c2nnc(C)s2)cc1OC (stereo unspecified)	none (no result: TDP2 inh, PRMT1 inh)
Cc1cc(SCC(=O)c2ccccc2)nc(=O)[nH]1	PRMT1 inh 25
COc1ccc(C(=O)OCC(=O)c2c(N)n(C)c(=O)n(C)c2=O)cc1OC	none
Cc1ccc(NS(=O)(=O)c2ccc3c(c2)oc(=O)n3C)cc1C	GSTO1 inh 37
O=C1c2cccc3c([N+](=O)[O-])ccc(c23)C(=O)N1Cc1cccnc1	PRMT1 inh 21 (no result: PAD4 inh, GSTO1 inh, Apaf1 inhib)
Cn1c(SCC(=O)c2ccc3c(c2)OCO3)nnc1C1COc2ccccc2O1 (stereo unspecified)	PRMT1 inh 22
